# Only some compounds are listed: those with a hit (about 9.4% of all), similar ones and a draw of the others.
# Beta apoptosis – blocks beta cell apoptosis; 300,000 tested, 0.8% active; INS-1E cytokine-induced death, ATP luminescence, 48 h; percent of positive-control rescue, neutral wells zero; protection from apoptosis, % (no concentration beside the values);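 active = Every replicate reaches about 75%, or at least half do and their mean reaches it too, limit read from the data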;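 note: 0% = cytokine-treated negative control wells and 100% = positive control rescue; higher means more ATP so stronger rescue from cytokine killing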
# CSC inhib – cancer stem cell inhibition; 300,000 tested, 1.1% active; inhibition, % at 7.5 µM; cancer stem cell-like cells viability, luminescence; in the data active = inhibition above about 75%; tested in HMLE shEcad cells
# T cruzi repl – T. cruzi replication inhibition; T. cruzi beta-gal in NIH3T3, luminescence, 90 h; inhibition, % (no concentration beside the values); 300,000 tested, 1.4% active; AID 1885;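 active = mean inhibition across valid replicates above about 55%, limit read from the data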;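 note: signal also drops with host cell toxicity which is not excluded here; 0% = plate median of DMSO wells and 100% = zero luminescence signal; higher percent means less beta-gal luminescence so fewer parasites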
#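 Test system: β-gal T. cruzi (Tulahuen C4) inside NIH/3T3 cells / Quantity: 5,000 cells/well / Measured by: luminescence from GalScreen with 0.05% NP40, read after 60 min / Medium: DMEM plus 2% FBS / Measure: parasite load inhibition, % / Reagent: Tulahuen C4 trypomastigotes, 5000/well / Schedule: co-culture of at least 90 h after 3 h attachment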
# Mdm2 MdmX PPI – inhibitors of human Mdm2/MdmX interaction; O15151+Q00987; SaOS-2 split-luciferase Mdm2/MdmX complementation, luminescence; 330,000 tested, 3% active; inhibition, % at 8 µM;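 active = inhibition of at least 50% at 8 µM in the primary screen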
# Target sequence (O15151 whole entry, looked up): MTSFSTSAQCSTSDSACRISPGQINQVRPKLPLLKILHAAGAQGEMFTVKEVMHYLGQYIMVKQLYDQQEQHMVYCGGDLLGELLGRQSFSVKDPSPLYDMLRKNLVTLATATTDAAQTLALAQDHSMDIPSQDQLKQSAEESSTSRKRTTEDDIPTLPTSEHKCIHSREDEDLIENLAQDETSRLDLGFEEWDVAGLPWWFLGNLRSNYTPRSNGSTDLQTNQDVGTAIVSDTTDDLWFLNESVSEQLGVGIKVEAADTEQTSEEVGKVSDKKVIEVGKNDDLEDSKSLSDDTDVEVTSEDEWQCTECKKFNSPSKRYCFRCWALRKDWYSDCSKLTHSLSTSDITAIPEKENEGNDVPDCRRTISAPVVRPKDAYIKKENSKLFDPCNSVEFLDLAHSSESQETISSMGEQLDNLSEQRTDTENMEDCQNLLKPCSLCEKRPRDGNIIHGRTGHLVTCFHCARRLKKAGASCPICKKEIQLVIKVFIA
# Target sequence (Q00987 whole entry, looked up): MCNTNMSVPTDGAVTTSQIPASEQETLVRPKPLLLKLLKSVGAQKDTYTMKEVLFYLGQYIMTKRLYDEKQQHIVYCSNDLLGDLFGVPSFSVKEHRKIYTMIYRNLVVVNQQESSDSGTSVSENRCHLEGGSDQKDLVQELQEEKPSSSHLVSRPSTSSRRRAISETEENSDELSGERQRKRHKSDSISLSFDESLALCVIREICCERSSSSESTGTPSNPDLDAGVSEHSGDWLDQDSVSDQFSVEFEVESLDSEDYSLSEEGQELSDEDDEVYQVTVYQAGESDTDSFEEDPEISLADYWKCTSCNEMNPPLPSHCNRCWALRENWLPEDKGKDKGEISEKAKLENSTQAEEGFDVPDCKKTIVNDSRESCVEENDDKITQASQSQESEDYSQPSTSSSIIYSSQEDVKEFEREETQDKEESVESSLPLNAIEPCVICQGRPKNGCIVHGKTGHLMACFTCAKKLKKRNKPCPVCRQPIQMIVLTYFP
# L major viab – Leishmania major promastigote growth inhibition. Leishmania major promastigotes, resazurin fluorescence viability. inhibition, % at 10 µM. 200,000 tested, 9% active. AID 1063; in the data active = inhibition above about 50%;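 note: promastigotes grown with compound for 44 hours at 28 °C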
# SKKanGAS inh – inhibitors of SKKanGAS S. pyogenes growth in kanamycin (SK-promoter or general growth effect); BacTiter-Glo, 6 h; inhibition, % at 7.5 µM; 300,000 tested, 1.3% active; AID 1662;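 active = mean replicate score, as percent of positive control median, at least 50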;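 note: strain carries kanamycin resistance gene driven by streptokinase promoter and grows in 40 µg/ml kanamycin; loss of luminescence reflects streptokinase promoter inhibition or plain growth inhibition; 0% = median of DMSO wells and 100% = positive control at its reference dose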
# * = called active by the depositor; . = no result shown; ! = a repeat was not active.
SMILES,Beta apoptosis,CSC inhib,T cruzi repl,Mdm2 MdmX PPI,L major viab,SKKanGAS inh
CCNS(=O)(=O)c1ccc2nc(NC(=O)/C=C/c3cc(OC)c(OC)c(OC)c3)sc2c1,2,45,1,6,52*,0
CCn1c(=O)c2cc(C(=O)N(C)c3ccccc3F)sc2c2ccccc21,14,55,69*,23,.,6
CCN(CC)C(=O)Oc1ccc(Cl)c2cccnc12,-1,-9,-2,4,-2,-13
Cc1ccccc1OCCC(=O)Nc1ccc(S(=O)(=O)N(C)C2CCN(C)CC2)cc1,0,-2,58*,13,.,-1
CN(C)C(CNc1ncnc2sccc12)c1cccs1 (stereo unspecified),0,-2,-4,6,18,-11
CC(C)C(=O)N(c1ccc2oc(=O)sc2c1)S(=O)(=O)c1cccs1,-11,8,-4,1,-8,0
Cc1ccc2c(CN3CCN(Cc4ccccc4)CC3)cc(=O)oc2c1C,-6,-7,57*,-3,.,0
CCC(Oc1ccccc1OC)C(=O)N1CC(=O)Nc2ccccc21 (stereo unspecified),-8,4,4,-19,.,6
O=C(CSc1nc2ccccc2[nH]1)NCCc1ccc(Cl)cc1,-6,1,-2,-26,56*,3
COc1ccc(C(=O)C2CCCN(Cc3c(C)[nH]c4ccccc34)C2)c(OC)c1 (stereo unspecified),6,-2,62*,15,97*,-13
O=C(CN1C(=O)S/C(=C/C=C/c2ccccc2)C1=O)Nc1ccc(C(=O)O)cc1,0,-7,-5,-10,3,17
CC(C)(C)c1ccc(C(=O)NNC(=S)NC(=O)c2cccnc2)cc1,62,25,29,34,.,100*
O=C(/C=C/c1ccco1)NCC1OCCc2ccccc21 (stereo unspecified),107*,111*,-2,-23,.,6
O=C(O)CCC(=O)N1CN2CN(C(=O)CCC(=O)O)CC([N+](=O)[O-])(C2)C1,-10,-4,-6,-12,.,7
CCOC(=O)c1c(NC(=O)CSc2nc3c(c(=O)n(C)c(=O)n3C)n2C(C)C)sc(C)c1C,-7,-12,-8,-5,-3,3
COC(=O)c1ccc(NC(=O)Cc2ccc(C)cc2)cc1,-7,0,-3,-29,65*,0
O=C(CN(Cc1ccco1)C(=O)CCC(=O)Nc1ccccn1)NCCc1ccccc1,-3,0,-21,13,98*,-5
COc1ccc(OC)c(-n2c(-c3ccc(O)cc3O)n[nH]c2=S)c1,-3,-14,-5,21,.,-10
O=C(c1ccco1)N1CCN(C(=O)c2ccccc2OCc2ccccc2)CC1,3,-11,.,5,.,.
O=C(Nc1nccs1)c1cccc2ccccc12,-2,0,0,9,.,4
C=CCC(CC=C)(NC(=O)c1cccc(C)c1)c1ccccc1,0,4,1,-1,68*,-2
O=C(O)C1CCC(N2C(=O)C3C4CCC(C4)C3C2=O)CC1 (stereo unspecified),2,0,-10,10,-3,13
Cc1ccc(C(=O)Nc2ccc3c4c(cccc24)CC3)cc1[N+](=O)[O-],9,30,7,3,60*,0
OCCNCCNCc1ccc(-c2ccccc2)cc1,5,12,29,12,100*,1
Cc1noc(C)c1CSCC(=O)Nc1ccc(S(=O)(=O)C(F)F)cc1,0,-17,-4,8,.,-7
SMILES,Beta apoptosis,CSC inhib,T cruzi repl,Mdm2 MdmX PPI,L major viab,SKKanGAS inh
CC12CCC(C/C1=N\N=C1\NC(=O)/C(=C\c3ccc(Cl)cc3)S1)C2(C)C (stereo unspecified),6,122*,33,27,-2,106*
C/C(=N\NC(=O)C(=O)Nc1cc(Cl)ccc1Cl)c1ccncc1,4,14,-6,2,48,-2
CCOC(=O)COc1cccc2c(=O)n(CC(=O)NCc3ccccc3)ccc12,31,53,5,47,.,8
O=C(Nc1ccc(Cl)c(Cl)c1)N1N=CCC1c1ccccc1 (stereo unspecified),.,.,30,-9,19,-4
Cc1ccc(CNC(=O)CSc2ccc(-c3ccco3)nn2)cc1,-4,7,2,-3,63*,3
CCN(c1ccccc1)S(=O)(=O)c1ccc(Cl)c(NC(=O)COC(=O)c2cc(O)c3ccccc3c2O)c1,79*,103*,6,17,.,30
Cc1cc(N/N=C/c2cccc([N+](=O)[O-])c2)nc(-n2nc(C)cc2C)n1,59,29,-55,15,.,19
Cc1cc(C)cc(OCC(O)CN2CCN(Cc3ccc4c(c3)OCO4)CC2)c1 (stereo unspecified),1,-26,13,19,90*,2
C=CCN(c1ccccc1)S(=O)(=O)c1cccc(C(=O)Nc2cccc(C)n2)c1,-10,-12,25,25,.,-5
C=CCn1c(SCC(=O)NCC(c2ccccc2)N(C)C)nnc1C1CCCCC1 (stereo unspecified),-4,-9,.,5,.,.
O=C(CCNC(=O)c1ccco1)Nc1ccccc1N1CCOCC1,-5,-9,1,15,-6,1
COc1ccc(OC)c(C(=O)CSc2nc3ccccc3n2CC(=O)NC(C)(C)C)c1,-7,-6,.,14,61*,.
Cc1cc(C(=O)CSc2ncccn2)c(C)n1-c1cccc(F)c1,-5,4,11,-147,-2,-1
CC(C)Oc1cccc(C(=O)C2CCCN(S(C)(=O)=O)C2)c1 (stereo unspecified),-9,9,0,14,-3,-5
CCC1CCCCN1c1ccc([N+](=O)[O-])cc1/C=N/NC(=O)Cn1c2ccccc2c(=O)c2ccccc21 (stereo unspecified),8,0,8,1,51*,19
Cc1ccc(-n2ncc3c(NNC(=O)c4cccs4)ncnc32)cc1,-10,.,-28,1,-4,9
COc1ccc(/C=C/C(=O)NC(=S)NNC(=O)Cc2cccs2)cc1OC,7,17,-23,34,99*,67*
O=C(c1ccc(S(=O)(=O)N2CCCC2)cc1)N1CCC(CN2C(=O)c3cccc4cccc(c34)C2=O)CC1,3,3,53,34,.,6
Cc1ccccc1CS(=O)(=O)c1snnc1C,-6,7,-13,16,-3,0
CCOc1ccc(N2CC(NS(=O)(=O)c3cccnc3)CC2=O)cc1 (stereo unspecified),.,3,-3,17,.,-10

# Screening data (PubChem)
